Assays:
TLR9 = TLR9 (Mus musculus, UniProt Q9EQU3); test: Murine whole blood assay, ODN-IFN-α; assay type: cell-based
Outline: (§1)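 Fresh human blood or 129/Sv mouse blood was taken into citrate and diluted 1:1 with RPMI1640. It was pre-incubated 30 min at 37°C, 5% CO2 with increasing concentrations of test compound or 0.25% v/v DMSO (final). Blood was then stimulated with TLR agonists at doses from earlier work, or with R848 (3 μM), and cytokines were quantified. Viability was checked by ATPlite luminescence.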

[1] = test system: SLE immune-complex-driven IFN-α response in PBMCs; test: IFN-α release from PBMCs stimulated with SLE patient sera immune complexes; assay type: cell-based, human; conditions: PBMCs
TLR4 = TLR4 (Homo sapiens, UniProt O00206); test: Human whole blood assay, LPS-TNF; assay type: cell-based
TLR4, sequence (O00206 24-839): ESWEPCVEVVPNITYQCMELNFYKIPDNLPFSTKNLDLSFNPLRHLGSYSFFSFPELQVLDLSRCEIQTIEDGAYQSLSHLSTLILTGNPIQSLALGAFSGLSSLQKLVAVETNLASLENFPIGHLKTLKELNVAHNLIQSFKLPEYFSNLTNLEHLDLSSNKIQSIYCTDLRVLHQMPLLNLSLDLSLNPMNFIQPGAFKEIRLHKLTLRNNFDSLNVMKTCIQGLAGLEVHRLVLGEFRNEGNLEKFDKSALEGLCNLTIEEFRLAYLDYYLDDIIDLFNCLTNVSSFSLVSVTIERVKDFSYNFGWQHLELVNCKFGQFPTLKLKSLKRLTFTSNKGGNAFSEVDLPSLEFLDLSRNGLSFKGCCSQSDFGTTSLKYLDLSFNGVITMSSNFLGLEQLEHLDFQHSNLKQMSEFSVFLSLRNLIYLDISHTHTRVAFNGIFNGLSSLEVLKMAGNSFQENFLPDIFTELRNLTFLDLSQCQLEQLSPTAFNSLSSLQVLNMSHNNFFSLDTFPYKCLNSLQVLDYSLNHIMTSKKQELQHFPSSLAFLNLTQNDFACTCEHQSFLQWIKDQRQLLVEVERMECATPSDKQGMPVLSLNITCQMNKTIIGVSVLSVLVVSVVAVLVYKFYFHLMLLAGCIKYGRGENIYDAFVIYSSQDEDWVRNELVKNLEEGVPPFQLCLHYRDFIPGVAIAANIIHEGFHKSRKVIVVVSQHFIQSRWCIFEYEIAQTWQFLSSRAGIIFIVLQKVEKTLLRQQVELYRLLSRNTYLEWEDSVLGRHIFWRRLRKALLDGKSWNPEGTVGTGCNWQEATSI
TLR4, sequence (Q9Y6Y9 19-160 partner): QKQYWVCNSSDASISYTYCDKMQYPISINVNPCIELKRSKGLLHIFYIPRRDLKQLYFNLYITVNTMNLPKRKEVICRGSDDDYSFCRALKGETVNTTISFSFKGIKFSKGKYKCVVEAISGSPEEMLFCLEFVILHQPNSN
Outline: as §1

TLR7 [2] = target: T1, TLR7 (Homo sapiens, UniProt Q9NYK1); test: Isolated human pDC assay, ssRNA-driven IFN-α; assay type: cell-based; conditions: fixed dose of MHV370
T1 sequence (Q9NYK1 27-1049): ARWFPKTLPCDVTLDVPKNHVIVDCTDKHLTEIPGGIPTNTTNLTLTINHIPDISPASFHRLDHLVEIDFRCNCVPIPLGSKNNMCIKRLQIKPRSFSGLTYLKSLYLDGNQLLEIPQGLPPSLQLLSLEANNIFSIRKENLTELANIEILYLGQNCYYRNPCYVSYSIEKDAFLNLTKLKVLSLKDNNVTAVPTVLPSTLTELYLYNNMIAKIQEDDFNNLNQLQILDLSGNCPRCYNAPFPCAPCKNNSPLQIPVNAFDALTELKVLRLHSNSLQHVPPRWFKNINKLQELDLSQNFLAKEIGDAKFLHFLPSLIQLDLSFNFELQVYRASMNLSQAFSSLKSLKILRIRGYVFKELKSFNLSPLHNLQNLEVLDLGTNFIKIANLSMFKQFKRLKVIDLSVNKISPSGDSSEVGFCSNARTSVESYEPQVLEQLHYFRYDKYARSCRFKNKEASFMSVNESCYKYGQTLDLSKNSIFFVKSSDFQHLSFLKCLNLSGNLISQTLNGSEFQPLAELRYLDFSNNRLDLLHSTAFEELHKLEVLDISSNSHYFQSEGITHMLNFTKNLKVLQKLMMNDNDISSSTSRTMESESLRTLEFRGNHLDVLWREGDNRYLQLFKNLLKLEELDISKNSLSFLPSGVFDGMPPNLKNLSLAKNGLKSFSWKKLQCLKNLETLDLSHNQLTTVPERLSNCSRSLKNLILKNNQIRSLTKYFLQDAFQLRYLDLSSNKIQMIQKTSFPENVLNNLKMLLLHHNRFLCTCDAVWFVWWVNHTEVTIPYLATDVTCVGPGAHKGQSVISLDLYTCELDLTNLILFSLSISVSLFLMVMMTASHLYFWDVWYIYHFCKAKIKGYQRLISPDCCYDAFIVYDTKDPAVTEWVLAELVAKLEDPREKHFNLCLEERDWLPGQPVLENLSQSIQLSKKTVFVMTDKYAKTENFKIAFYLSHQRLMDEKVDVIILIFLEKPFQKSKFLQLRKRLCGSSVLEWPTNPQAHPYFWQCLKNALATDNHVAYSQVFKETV
Outline: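 pDCs were negatively enriched from PBMCs and resuspended in RPMI1640 with 10 ng/mL recombinant human IL-3. They were pre-treated 30 min with test compound or 0.25% v/v DMSO. Stimulation was 20 h at 37°C, 5% CO2 with ssRNA40 (10 μg/mL plus 25 μg/mL DOTAP) or ODN2216 (0.3 μM). IFN-α in supernatants was read by AlphaLisa; viability by CellTiter-Glo.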

[3] = test system: human PBMCs, monocytes, neutrophils, human blood; test: Cell viability in profiling assays; assay type: cell-based; conditions: human primary cells; concentrations of up to 10 μM
Outline: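 Toxicity counter-screens were run within each primary-cell assay across the test-compound dose range. PBMCs, isolated monocytes and neutrophils were read by CellTiter-Glo. Diluted whole blood was read by ATPlite luminescence.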

TLR7 [4] = target: T2, TLR7 (Mus musculus, UniProt P58681); test: Chronic TLR7 activation in vivo assay; conditions: 129/Sv mice; R848 plus MHV370 vs R848 plus vehicle
T2 sequence (P58681 27-1050): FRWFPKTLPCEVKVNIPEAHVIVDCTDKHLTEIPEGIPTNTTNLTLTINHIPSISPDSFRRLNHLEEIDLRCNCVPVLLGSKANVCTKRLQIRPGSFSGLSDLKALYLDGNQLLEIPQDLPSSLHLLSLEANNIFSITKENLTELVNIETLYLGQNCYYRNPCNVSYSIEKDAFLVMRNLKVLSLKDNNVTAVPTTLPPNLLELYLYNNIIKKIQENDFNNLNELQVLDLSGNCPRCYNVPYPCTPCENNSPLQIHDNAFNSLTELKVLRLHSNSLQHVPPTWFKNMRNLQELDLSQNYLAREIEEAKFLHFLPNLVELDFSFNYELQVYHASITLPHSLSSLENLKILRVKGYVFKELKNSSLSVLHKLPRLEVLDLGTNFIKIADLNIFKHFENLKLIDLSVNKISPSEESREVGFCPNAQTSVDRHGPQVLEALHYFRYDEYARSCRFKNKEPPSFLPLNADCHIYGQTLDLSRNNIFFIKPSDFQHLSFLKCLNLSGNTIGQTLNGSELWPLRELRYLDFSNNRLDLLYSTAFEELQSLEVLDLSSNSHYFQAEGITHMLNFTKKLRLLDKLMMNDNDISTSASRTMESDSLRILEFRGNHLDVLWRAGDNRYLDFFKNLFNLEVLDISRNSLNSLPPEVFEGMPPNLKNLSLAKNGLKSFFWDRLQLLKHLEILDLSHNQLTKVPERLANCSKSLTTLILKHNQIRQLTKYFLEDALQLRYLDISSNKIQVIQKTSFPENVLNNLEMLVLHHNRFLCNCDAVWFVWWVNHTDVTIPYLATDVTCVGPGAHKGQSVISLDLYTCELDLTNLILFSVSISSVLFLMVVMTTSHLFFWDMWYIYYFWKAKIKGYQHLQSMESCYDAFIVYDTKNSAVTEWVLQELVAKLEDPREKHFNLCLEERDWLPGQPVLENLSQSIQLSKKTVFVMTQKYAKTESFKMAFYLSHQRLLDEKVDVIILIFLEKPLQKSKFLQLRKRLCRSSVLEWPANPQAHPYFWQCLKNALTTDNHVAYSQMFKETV
Outline: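 129/Sv mice (5 per group) received R848 i.p. at 2.5 mg/kg daily for 14 days. From day 7, groups were dosed orally b.i.d. with test compound at 15 mg/kg or with vehicle. Naive mice served as reference. Blood RNA-seq counts were filtered (≥10 counts per million in ≥4 samples) and TMM-normalized in edgeR. Differential expression was analysed with limma.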

TLR9, sequence (Q9EQU3 26-1032): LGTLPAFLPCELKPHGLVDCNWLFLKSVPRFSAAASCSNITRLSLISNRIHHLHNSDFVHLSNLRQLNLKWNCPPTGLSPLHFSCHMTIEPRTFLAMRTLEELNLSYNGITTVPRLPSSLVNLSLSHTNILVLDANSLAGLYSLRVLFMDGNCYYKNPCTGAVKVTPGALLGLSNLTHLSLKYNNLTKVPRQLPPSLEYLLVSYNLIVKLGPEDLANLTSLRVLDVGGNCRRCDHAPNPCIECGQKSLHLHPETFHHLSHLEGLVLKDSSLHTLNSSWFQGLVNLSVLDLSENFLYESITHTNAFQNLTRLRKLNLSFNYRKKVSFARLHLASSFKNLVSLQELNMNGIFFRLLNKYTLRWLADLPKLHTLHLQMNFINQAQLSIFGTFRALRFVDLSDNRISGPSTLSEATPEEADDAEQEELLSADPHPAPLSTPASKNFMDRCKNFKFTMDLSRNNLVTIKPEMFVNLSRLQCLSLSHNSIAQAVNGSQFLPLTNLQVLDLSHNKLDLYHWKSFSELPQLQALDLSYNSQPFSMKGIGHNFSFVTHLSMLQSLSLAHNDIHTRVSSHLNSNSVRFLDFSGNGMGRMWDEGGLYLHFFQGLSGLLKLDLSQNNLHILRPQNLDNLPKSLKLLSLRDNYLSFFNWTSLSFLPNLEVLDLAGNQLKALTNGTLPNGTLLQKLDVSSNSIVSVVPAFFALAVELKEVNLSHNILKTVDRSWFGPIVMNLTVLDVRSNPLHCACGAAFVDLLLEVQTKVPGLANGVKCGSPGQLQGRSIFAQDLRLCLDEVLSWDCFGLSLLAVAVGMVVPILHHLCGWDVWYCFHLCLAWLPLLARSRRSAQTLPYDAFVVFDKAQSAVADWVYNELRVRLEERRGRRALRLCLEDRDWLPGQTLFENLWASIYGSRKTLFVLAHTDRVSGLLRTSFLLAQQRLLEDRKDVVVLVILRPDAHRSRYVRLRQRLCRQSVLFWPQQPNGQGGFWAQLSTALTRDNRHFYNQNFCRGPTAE

SMILES: Cc1cc(N2CCc3c(c(C)nn3CC34CCC(NC(=O)[C@@H]5COCCN5)(CC3)CC4)C2)c2cnn(C)c2n1 [MHV370, (S)-N-(4-((5-(1,6-dimethyl-1H-pyrazolo[3,4-b]pyridin-4-yl)-3-methyl-4,5,6,7-tetrahydro-1H-pyrazolo[4,3-c]pyridin-1-yl)methyl)bicyclo[2.2.2]octan-1-yl)morpholine-3-carboxamide]
- IC50 (TLR9): > 10 µM
- functional inhibition of TLR9 (TLR9; mouse blood, up to 10 μM): did not show functional inhibition
- immune-complex-driven responses, sera expressing dsDNA antibodies ([1]; MHV370 0.3 μM): blocked to a much lesser extent
- immune-complex-driven responses, sera positive for RNP/Sm and/or SS-A, or RNP/Sm and/or SS-A plus dsDNA autoantibodies ([1]; MHV370 0.3 μM): completely blocked
- IFN-α suppression, MHV370 added to HCQ ([1]; MHV370 1–10 nM combined with variable concentrations of HCQ, SLE immune complexes): almost complete suppression
- activity following TLR4 activation (TLR4): inactive
- ssRNA-driven IFN-α responses from pDCs (TLR7 [2]): blocked
- cell toxicity [3]: did not lead to cell toxicity
- inflammatory pathways (ISGs, TLR and TNF pathways), gene set enrichment in blood (TLR7 [4]): all downregulated

Source: PMC10213863 (Cell Reports Medicine, 2023)
